System: MS2 coat protein
Experiment: apparent Kd, MS2 coat protein; higher = weaker binding; RNA-MaP array
Method in brief: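 RNA designs were transcribed from sequenced DNA templates on an Illumina sequencing chip and then incubated at room temperature with fluorescently labeled MS2 coat protein at 1.5 nM to 3 μM, with or without input ligand, in Tris-HCl pH 7.5 buffer containing KCl, MgCl2, BSA, DTT, tRNA and Tween20. Incubation lasted 0.8–1.5 h at the lowest protein concentrations and 10–20 min at the highest. Apparent Kd is the median of binding-curve fits made for each cluster. Designs measured on fewer than 10 clusters were excluded.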

[1] = designed as: OFF switch for flavin mononucleotide, no ligand
[2] = ligand present: flavin mononucleotide, designed as: OFF switch for flavin mononucleotide
[3] = designed as: ON switch for flavin mononucleotide, no ligand
[4] = ligand present: flavin mononucleotide, designed as: ON switch for flavin mononucleotide
[5] = designed as: OFF switch for theophylline, no ligand
[6] = ligand present: theophylline, designed as: OFF switch for theophylline
[7] = designed as: OFF switch for tryptophan, no ligand
[8] = ligand present: tryptophan, designed as: OFF switch for tryptophan
[9] = designed as: ON switch for theophylline, no ligand
[10] = ligand present: theophylline, designed as: ON switch for theophylline

Sequence	apparent Kd [1] [nM]	apparent Kd [2] [nM]	apparent Kd [3] [nM]	apparent Kd [4] [nM]	also measured
CGUUAGACAGGAUAUACACUGGGAAGCGCGGUUUGCGGGAGACAUGAGGAUCACCCAUGUAGAAGGGUCCGGCA	9.14	9.4	–	–	–
CUAAAGGAUGAAGGAUAUUUGAGUGACACGCAGAAAGAAGGUCAAGCUUACAUGAGGAUCACCCAUGUGCGUGAGUGCAGGUGC	14.4	13.3	–	–	–
CUCAAACAUGAGGAUCACCCAUGUAAGGAUAUCCGUAAUAAAUUUGGUAAGAGGCGGCGGAGAAGGUACGCAGC	19.1	17.9	–	–	–
CUCAGUGUGUAGAAGGUUUGCAUAGAAACAUCAAAAGGAUAUACAUGGUGAAGCCUUGAAACAUGAGGAUCACCCAUGUCUACG	–	–	632	392	–
CUGAGCAAAGGAUAUACUAAUUGUGAGUGACCCAGUUAACGACAUGAGGAUCACCCAUGUAGAAGGUUGGAACA	26.4	24.6	–	–	–
CUGGUUGCCGGUUGCGACACAUGAGGAUCACCCAUGUAUACCGAGGAUAUGUGGAGCUGUAGAUGACAGAAGGCGGUGAGUAUC	–	–	53.7	38.1	–
CUUUAACAUGAGGAUCACCCAUGUCCGAUGAAUUUAGGAUAUCGCAUUGGUCGUAUGAGGCGAGAAGGAAAUUGUC	–	–	28.4	12.8	–
GAAAGAUGAGGAUAUACAUGAGGAUCACCCAUGUGAUUAAAUUGAACACCGAAUUACUGUAGAAGGCAUAAACC	19.9	16.8	–	–	–
GACGAGAGACAGAAGGCUCGACUGUGGCUACGAGAUCUGAAAACAUGAGGAUCACCCAUGUUUCGAGAGGAUAUGUCGAAUUAU	129	397	–	–	–
GAGGAGUAGUAGUCCGACACAUGAGGAUCACCCAUGUUAUGGAGAAGGCCGGAUCUGAGUAGAGCGGAGGAUAUCCUGAAUUAA	–	–	26.7	19.8	–
GAUUGCAUCGAUUCUCCACUCGCACCUGAUACCAGCGAUAGAAUUCGCCCUUGGCAGCAGUACACAUGAGGAUCACCCAUGUUAU	–	–	–	–	apparent Kd [5]: 30.7 nM; apparent Kd [6]: 75 nM
GCACAAUUAGGAUAUACAUGGGUAUAGGGUGAGACGAAUGCACAUGAGGAUCACCCAUGUAGAAGGAAUCGUCA	303	332	–	–	–
GCAGUGCGUGAGGAUAUGUGAGUGAACACACACACAGAAGGCACAACAUGAGGAUCACCCAUGUUCCUGGUGCC	7.62	7.95	–	–	–
GCCAUAAUCUGAGGAUAUAGAGAGAUAAGGAAGCACAUGAGGAUCACCCAUGUCCGUGGUAUAGGCAAGAAGGCAGCUGGAAUC	–	–	15.3	15.7	–
GCUCACAUGAGGAUCACCCAUGUCACGAGGUGAUGAUGAACAAGAAGGAAACUCAUAUGAUCAGUUUAGGAUAUUGCCCAGCGA	791	460	–	–	–
GCUCAUUGCGAGGAUAUUGGAAGAGUGUAAACUCAAGAAGGCGCAACAUGAGGAUCACCCAUGUGAACCCAAAU	7.91	14	–	–	–
GCUCCGCUAGCAGGAUAUGUAGGGGGAUUAUUGAUUGGGCGUAACAUGAGGAUCACCCAUGUUCCACAGAAGGGCUGGAGAAGA	107	68.3	–	–	–
GCUGUAAAGGAGAAGGUGAAUCGUAAGCUUGGUCAAGGAUAUCCGACUGGACAUGGCUGCAGACAUGAGGAUCACCCAUGUGCG	237	113	–	–	–
GGAUGGGUGGAAGGAUAUGAGCCCAGGACAUGAGGAUCACCCAUGUGUAGUUCAGUCUCUAAUUCUCAGAAGGUCCAGAUUCUA	18.1	21.5	–	–	–
GGCCAGGCAGCGGCCGCCACUUAGUGGGCCGAAUGUCCUUUGCUGAACAUGAGGAUCACCCAUGUAAGGACCGGGCUGUUCCGCA	–	–	–	–	apparent Kd [7]: 30.5 nM; apparent Kd [8]: 69.5 nM
GGCGCUACGCCGGUACAUGAGGAUCACCCAUGUCCAUAUGUAAGAAGGUCUGGCGGGACGACAAAGAAGGAUAUUACAGAUUGC	–	–	33.7	24.9	–

Sequence	apparent Kd [1] [nM]	apparent Kd [2] [nM]	apparent Kd [3] [nM]	apparent Kd [4] [nM]	also measured
GGCUAACAUGAGGAUCACCCAUGUAUUGAUACCAGUAUUUGAAAAUACCCUUGGCAGCAAAUGAAGAGCGUAGCAGGGUCGAUUA	–	–	–	–	apparent Kd [9]: 11.3 nM; apparent Kd [10]: 16.8 nM
GGGCGACUGCAAGGAUAUCUCGAAGUGAGUGGCAGAGAAGGUGCACGUACAUGAGGAUCACCCAUGUGAACUUAUUGGUCAAGG	25.2	21.9	–	–	–
GGUCAACGAUUUUACAUGAGGAUCACCCAUGUUACGGUCGCCGAGGAUAUGUCAGGAUUAUCACAACAGAAGGCGGAAGACACC	–	–	16.5	9.4	–
GUAGCUGAGUGUGAUACCAGAAACGACGUCCUUUAUCAUAACAUGAGGAUCACCCAUGUCUUCCCUUGGCAGCACUUUUCGGUCU	–	–	–	–	apparent Kd [5]: 36.9 nM; apparent Kd [6]: 64.8 nM
GUAGUGCUAAGAGGAUAUACGUUCUGCACAUGAGGAUCACCCAUGUACAAGGAGCCCAACCGGCGGUAGAAGGCUUUGACAGGA	–	–	17.4	11.3	–
GUCAAAUGUCAGAAGGUAGUGAUGUACUAAGGCUAAGGAUAUGAAGAAAAGAAAAUUACCGUUGACAUGAGGAUCACCCAUGUC	–	–	13.8	9.86	–
GUCAUCUGUUUAGGAUAUGCGGUAGACACCGGGCGAGAAACAUGAGGAUCACCCAUGUUCGGAUUGCAGAAGGAAACGGCAAUA	–	–	13.6	17	–
GUGAAGAUCCUAGGAUAUGAGACACCCGUAAGCUCAGAAGGAGGACGCGUAGAGGGUAACAUGAGGAUCACCCAUGUGAGUAAG	–	–	16.9	12.2	–
GUGAAGUUAGUGAGCGUUAGUCAAGCCAAACGAGGACCGGUACGGCCGCCACUCGCGCAUCGACAUGAGGAUCACCCAUGUGCCG	–	–	–	–	apparent Kd [7]: 14.6 nM; apparent Kd [8]: 17.7 nM
GUGCAGUUAUUAGGAUAUAAGACAUGGGACAUGAGGAUCACCCAUGUCGUAAGAAAUACCGUUGAUUAGAAGGAAUUCCGGCAC	–	–	1010	283	–
GUGGGACAUGAGGAUCACCCAUGUGACGAUACCAGUCAAUUGAUGGACCCUUGGCAGCGUUGGUAUUGCGGGUAGGCGAGAUAAG	–	–	–	–	apparent Kd [9]: 43.2 nM; apparent Kd [10]: 45.4 nM
GUUGAGGGCGUGCACAUGAGGAUCACCCAUGUUCUACCUAUCGAGGAUAUAUCUGUAGGAUCAGAAUAGAAGGCGAGCAAGGUC	21.4	14.8	–	–	–
UAACCACCGCAGGAUAUGCUAUGUUCAGUGUCUGCAGAAGGGCGUACAUGAGGAUCACCCAUGUAGUGACCUCA	95.2	110	–	–	–
UAAGUACGACAGAAGGGAUGAAAUUAUAACAAAUCAGGAUAUGUGAGUUACCAAUGCAAGCAUUACAUGAGGAUCACCCAUGUG	–	–	16.9	10.1	–
UACAAAGAAUAGGAUAUCGAGAGGUAAUUUGGGCGAGAAGGAUUCACAUGAGGAUCACCCAUGUAGGCGGAUCU	30.7	40.9	–	–	–
UAGAGCUCGCAAGGAUAUAACGCACAGAAACAUGAGGAUCACCCAUGUGGAAAGGAUCAACGUCGUUAGAAGGUGCAGAAAUAU	–	–	47.4	22	–
UAGCUGCUUCAGAAGGCCGUUGGGUGAAAACGCUCCGGGUGCCACAUGAGGAUCACCCAUGUUUCGGAGGAUAUGAAAGCAUCC	47.8	201	–	–	–
UAUCGAAGGUUUAAGGAUAUCGGCAGGCUCACAUGAGGAUCACCCAUGUCGCGAACAUCGCGCUACGAGAAGGUAAUCUUGAUGCA	–	–	58.9	24.3	–
UAUUGUAUAGGAUAUACAUGAGGAUCACCCAUGUUCGAUGUUUGGAGCCUGCUUCAUAGUAGAAGGAUACGCCC	16.3	16.7	–	–	–
UCAAUUGAGGUCAAGGAUAUCUAGAAACAGACAUGAGGAUCACCCAUGUGCACAGCAUAAACGAGAGAGAAGGUGAGGCAUAUUGA	–	–	42.7	26.5	–

— the EternaBench riboswitch data
